The values that follow come from ChEMBL document CHEMBL1123247, “Nucleoside conjugates. 7. Synthesis and antitumor activity of 1-beta-D-arabinofuranosylcytosine conjugates of ether lipids” (J Med Chem, 1986).

This experiment relates to L1210. In words: Antitumor activity against ip implanted L1210 leukemia in mice expressed as active dose range (1-5qd treatment schedule) required to produce increase in life span by >25% was determined; 60-100. The experiment is classed as functional, Mus musculus. The gist of the method:
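DBA/2J mice, groups of 6 (23-28 g), were inoculated ip with 1 × 10^6 L1210 cells on day 0. Dosing was ip from 24 h, in 0.9% NaCl with 0.5% Tween-80 (sonicated solution or suspension). Mice were observed daily until death or day 45. Median survival T/C followed NCI protocols, and ILS = (T/C − 1) × 100. Active range means doses giving ILS ≥25%; optimal dose means greatest ILS.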

Compound `CCCCCCCCCCCCCCCCCCOCC(COP(=O)(O)OP(=O)(O)OC[C@H]1O[C@@H](n2ccc(N)nc2=O)[C@@H](O)[C@@H]1O)OC(=O)CCCCCCCCCCCCCCC` (mixture of isomers) came in with an Active dose range of 60 mg/kg/day.
